In ChEMBL document CHEMBL1136886, “Optimization of benzimidazole series as opioid receptor-like 1 (ORL1) antagonists: SAR study directed toward improvement of selectivity over hERG activity” (Bioorg Med Chem Lett, 2009):
pIC50: −log10 of the molar value.

How the values were obtained:
[1] = molecular target: T1, Nociceptin receptor (Homo sapiens, UniProt P41146); test: Displacement of [125I]Tyr14-NC/OFQ from human ORL1 receptor
How it was run: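 Membrane fractions of CHO cells expressing human ORL1; binding affinity from displacement of radioligand [125I]Tyr14-NC/OFQ.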

[2] = molecular target: Voltage-gated inwardly rectifying potassium channel KCNH2 (Homo sapiens, UniProt Q12809); test: Displacement of [35S]MK499 from human ERG expressed in HEK293 cells
Sequence of Voltage-gated inwardly rectifying potassium channel KCNH2 (Q12809 whole entry): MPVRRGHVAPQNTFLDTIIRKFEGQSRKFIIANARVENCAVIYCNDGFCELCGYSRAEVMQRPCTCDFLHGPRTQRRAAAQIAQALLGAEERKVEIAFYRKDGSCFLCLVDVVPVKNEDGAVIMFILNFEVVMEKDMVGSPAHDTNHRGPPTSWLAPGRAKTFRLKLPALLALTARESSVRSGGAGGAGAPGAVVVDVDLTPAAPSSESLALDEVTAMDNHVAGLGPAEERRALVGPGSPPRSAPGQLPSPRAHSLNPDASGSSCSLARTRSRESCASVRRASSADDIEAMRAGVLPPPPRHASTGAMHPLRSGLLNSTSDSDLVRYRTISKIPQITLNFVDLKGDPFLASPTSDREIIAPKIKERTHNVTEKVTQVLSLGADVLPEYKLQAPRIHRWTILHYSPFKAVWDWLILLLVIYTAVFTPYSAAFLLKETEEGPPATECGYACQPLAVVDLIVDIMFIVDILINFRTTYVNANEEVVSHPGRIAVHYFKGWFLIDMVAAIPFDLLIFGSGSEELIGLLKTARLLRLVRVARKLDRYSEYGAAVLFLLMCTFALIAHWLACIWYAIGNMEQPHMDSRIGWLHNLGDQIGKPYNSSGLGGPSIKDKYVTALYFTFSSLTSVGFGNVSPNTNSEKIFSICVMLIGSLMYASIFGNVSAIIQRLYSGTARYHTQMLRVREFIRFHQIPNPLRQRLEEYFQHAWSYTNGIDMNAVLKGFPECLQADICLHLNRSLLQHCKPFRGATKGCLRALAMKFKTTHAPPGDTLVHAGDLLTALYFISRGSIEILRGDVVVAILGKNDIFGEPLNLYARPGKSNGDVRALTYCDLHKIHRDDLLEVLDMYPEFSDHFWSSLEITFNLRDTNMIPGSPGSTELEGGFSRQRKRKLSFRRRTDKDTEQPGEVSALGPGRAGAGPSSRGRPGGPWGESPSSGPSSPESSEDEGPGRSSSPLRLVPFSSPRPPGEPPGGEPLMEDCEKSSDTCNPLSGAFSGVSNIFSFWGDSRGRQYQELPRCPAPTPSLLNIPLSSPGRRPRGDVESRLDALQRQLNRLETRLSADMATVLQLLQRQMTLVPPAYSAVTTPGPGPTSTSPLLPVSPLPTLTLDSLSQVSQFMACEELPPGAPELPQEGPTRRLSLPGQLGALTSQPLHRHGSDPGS

[3] = molecular target: T1, Nociceptin receptor; test: Antagonist activity at ORL1 receptor expressed in CHO cells assessed as inhibition of NC/OFQ-stimulated [35S]GTPgammaS binding; type: functional, cell-based
How it was run: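 Membrane fractions of CHO cells expressing ORL1 used; functional activity measured by [35S]GTPγS binding to G proteins.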

[4] = Lipophilicity, log D at pH 7.4 by shake-flask method; type: physicochemical; settings: buffer
[5] = molecular target: Mu-type opioid receptor (Homo sapiens, UniProt P35372); test: Displacement of [3H]diprenorphin from human cloned mu opioid receptor expressed in CHO cells; type: cell-based
Sequence of Mu-type opioid receptor (P35372 whole entry): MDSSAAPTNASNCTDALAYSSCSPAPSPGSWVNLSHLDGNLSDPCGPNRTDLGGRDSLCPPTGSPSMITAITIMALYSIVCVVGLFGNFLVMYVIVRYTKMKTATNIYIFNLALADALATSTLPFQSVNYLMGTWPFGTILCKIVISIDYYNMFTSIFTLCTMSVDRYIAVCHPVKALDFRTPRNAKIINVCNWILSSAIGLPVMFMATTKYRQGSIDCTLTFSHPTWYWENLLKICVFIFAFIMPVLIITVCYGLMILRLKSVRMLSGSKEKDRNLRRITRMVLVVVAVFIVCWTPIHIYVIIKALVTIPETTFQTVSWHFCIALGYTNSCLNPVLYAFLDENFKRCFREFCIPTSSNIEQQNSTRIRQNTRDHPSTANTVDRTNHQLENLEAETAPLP

[6] = molecular target: Kappa-type opioid receptor (Homo sapiens, UniProt P41145); test: Displacement of [3H]U69593 from human cloned kappa opioid receptor expressed in CHO cells; type: cell-based
Sequence of Kappa-type opioid receptor (P41145 whole entry): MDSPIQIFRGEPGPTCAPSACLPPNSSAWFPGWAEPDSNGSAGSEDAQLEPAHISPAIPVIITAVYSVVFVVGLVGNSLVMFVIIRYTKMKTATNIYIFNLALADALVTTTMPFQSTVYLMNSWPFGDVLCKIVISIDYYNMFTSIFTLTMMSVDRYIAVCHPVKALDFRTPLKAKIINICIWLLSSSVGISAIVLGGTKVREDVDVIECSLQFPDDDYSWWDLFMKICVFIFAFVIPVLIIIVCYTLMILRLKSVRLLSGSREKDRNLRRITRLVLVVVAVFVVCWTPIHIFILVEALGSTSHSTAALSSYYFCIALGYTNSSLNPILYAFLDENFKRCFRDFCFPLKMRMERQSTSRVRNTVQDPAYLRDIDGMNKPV

T1 sequence (P41146 whole entry): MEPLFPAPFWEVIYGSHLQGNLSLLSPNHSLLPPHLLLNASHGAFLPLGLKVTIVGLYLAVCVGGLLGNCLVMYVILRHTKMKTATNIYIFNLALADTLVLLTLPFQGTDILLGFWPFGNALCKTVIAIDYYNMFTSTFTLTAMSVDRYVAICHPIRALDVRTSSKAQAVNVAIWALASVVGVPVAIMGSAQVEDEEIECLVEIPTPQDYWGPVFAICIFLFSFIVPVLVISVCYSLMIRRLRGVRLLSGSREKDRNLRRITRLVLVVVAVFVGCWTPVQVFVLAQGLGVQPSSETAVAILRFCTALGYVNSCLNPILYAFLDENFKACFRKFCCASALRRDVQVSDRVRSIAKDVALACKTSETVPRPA

Compound	pIC50 [1]	pIC50 [3]	logD [4]	pIC50 [5]	pIC50 [6]	pIC50 [2]
C[C@@H]1CN(CC(F)F)CCN1c1cc2[nH]c(SC(C)(C)C)nc2cc1Cl	7.64	–	–	–	–	< 5.00
CCN1CCN(c2cc3[nH]c(SC(C)(C)C)nc3cc2Cl)CC1	7.66	–	–	–	–	–
CCN1CCN(c2cc3[nH]c(SC(C)(C)CCNC(=O)OC)nc3cc2Cl)CC1	7.68	8.07	–	–	–	–
CCOC(=O)N1CCC(C)(Sc2nc3cc(Cl)c(N4CCN(CC)CC4)cc3[nH]2)CC1	8.37	8.96	–	–	–	–
C[C@@H]1CN(CC#N)CCN1c1cc2[nH]c(SC(C)(C)C)nc2cc1Cl	7.21	–	–	–	–	–
C[C@@H]1CN(CCC#N)CCN1c1cc2[nH]c(SC(C)(C)C)nc2cc1Cl	7.57	8.19	–	–	–	< 5.00
C[C@@H]1CN(CC(F)(F)F)CCN1c1cc2[nH]c(SC(C)(C)C)nc2cc1Cl	6.20	–	–	–	–	–
CCN1CCN(c2cc3[nH]c(S[C@]4(C)CC[C@H](NC(=O)OC)CC4)nc3cc2Cl)CC1	8.02	8.68	–	–	–	5.82
CCN1CCN(c2cc3[nH]c(SC(C)(C)C)nc3cc2Cl)[C@H](C)C1	8.04	8.54	–	–	–	6.00
CCN1CCN(c2cc3[nH]c(S[C@]4(C)CC[C@@H](S(C)(=O)=O)CC4)nc3cc2Cl)CC1	8.16	8.40	–	–	–	< 5.00
C[C@@H]1CN(CCO)CCN1c1cc2[nH]c(SC(C)(C)C)nc2cc1Cl	–	–	–	–	–	5.80
CCN1CCN(c2cc3[nH]c(S[C@]4(C)CC[C@@H](c5nnnn5C)CC4)nc3cc2Cl)CC1	8.13	8.43	2.3	–	–	–
CC(=O)CN1CCN(c2cc3[nH]c(SC(C)(C)C)nc3cc2Cl)C(C)C1 (racemic)	–	7.39	–	–	–	< 5.00
CCN1CCN(c2cc3[nH]c(SC4(C)CCC(NC(=O)OC)C4)nc3cc2Cl)CC1 (racemic)	–	7.34	–	–	–	–

Now from value to compound, other results behind:

pIC50 [1]	pIC50 [3]	logD [4]	pIC50 [5]	pIC50 [6]	Compound	pIC50 [2]
8.77	9.04	3.8	–	–	CCN1CCN(c2cc3[nH]c(S[C@]4(C)CC[C@@H](c5nc(C)no5)CC4)nc3cc2Cl)CC1	–
8.66	9.05	3.1	–	–	CCN1CCN(c2cc3[nH]c(S[C@]4(C)CC[C@@H](c5nnn(C)n5)CC4)nc3cc2Cl)CC1	–
9.09	8.89	2.7	6.08	6.80	CCN1CCN(c2cc3[nH]c(S[C@]4(C)CC[C@@H](N(C)C(C)=O)CC4)nc3cc2Cl)CC1	–
8.68	8.74	2.5	–	–	CCN1CCN(c2cc3[nH]c(S[C@]4(C)CC[C@@H](NS(C)(=O)=O)CC4)nc3cc2Cl)CC1	< 5.00
8.96	9.23	–	–	–	CCN1CCN(c2cc3[nH]c(S[C@]4(C)CC[C@@H](c5nnco5)CC4)nc3cc2Cl)CC1	–
8.74	8.15	–	–	–	CCN1CCN(c2cc3[nH]c(S[C@]4(C)CC[C@@H](c5nnc(C)o5)CC4)nc3cc2Cl)CC1	–
8.72	8.96	2.5	–	–	CCN1CCN(c2cc3[nH]c(S[C@]4(C)CC[C@@H](NC(C)=O)CC4)nc3cc2Cl)CC1	< 5.00
8.62	9.14	3.4	–	–	CCN1CCN(c2cc3[nH]c(S[C@]4(C)CC[C@@H](NC(=O)OC)CC4)nc3cc2Cl)CC1	5.46
9.00	8.96	–	–	–	CCN1CCN(c2cc3[nH]c(S[C@]4(C)CC[C@@H](C(=O)NC)CC4)nc3cc2Cl)CC1	< 5.00
8.85	9.26	2.9	–	–	CCN1CCN(c2cc3[nH]c(S[C@]4(C)CC[C@@H](N5CCCC5=O)CC4)nc3cc2Cl)CC1	< 5.00
